ChEMBL document CHEMBL1132571, “1-aryl-4-[(5-methoxy-1,2,3, 4-tetrahydronaphthalen-1-yl)alkyl]piperazines and their analogues: influence of the stereochemistry of the tetrahydronaphthalen-1-yl nucleus on 5-HT1A receptor affinity and selectivity versus alpha1 and D2 receptors. 5” (J Med Chem, 1999)

Tests used:
[1] = Selectivity for alpha-1 receptor compared to 5-HT1A receptor.
[2] = Selectivity for D2 receptor compared to 5-HT1A receptor.
[3] = target: T1, Adrenergic receptor alpha-1 (Rattus norvegicus, UniProt P15823+P23944+P43140); test: In vitro inhibition of [3H]prazosin binding to rat alpha-1 adrenergic receptors.; assay type: protein assay
T1 sequence (P15823 whole entry): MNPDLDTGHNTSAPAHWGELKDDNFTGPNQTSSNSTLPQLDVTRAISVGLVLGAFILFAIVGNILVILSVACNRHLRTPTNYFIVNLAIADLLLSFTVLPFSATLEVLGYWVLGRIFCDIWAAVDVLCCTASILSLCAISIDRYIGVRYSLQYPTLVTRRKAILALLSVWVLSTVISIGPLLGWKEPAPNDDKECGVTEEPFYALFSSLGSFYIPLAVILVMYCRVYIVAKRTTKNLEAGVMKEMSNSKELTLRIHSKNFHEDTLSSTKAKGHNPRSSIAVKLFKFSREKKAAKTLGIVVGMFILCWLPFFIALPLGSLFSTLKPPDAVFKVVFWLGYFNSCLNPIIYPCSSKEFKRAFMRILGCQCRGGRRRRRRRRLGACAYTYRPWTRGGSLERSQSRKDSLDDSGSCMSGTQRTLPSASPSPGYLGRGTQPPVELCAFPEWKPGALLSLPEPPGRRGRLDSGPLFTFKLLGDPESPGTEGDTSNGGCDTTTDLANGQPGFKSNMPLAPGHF
T1 sequence (P23944 whole entry): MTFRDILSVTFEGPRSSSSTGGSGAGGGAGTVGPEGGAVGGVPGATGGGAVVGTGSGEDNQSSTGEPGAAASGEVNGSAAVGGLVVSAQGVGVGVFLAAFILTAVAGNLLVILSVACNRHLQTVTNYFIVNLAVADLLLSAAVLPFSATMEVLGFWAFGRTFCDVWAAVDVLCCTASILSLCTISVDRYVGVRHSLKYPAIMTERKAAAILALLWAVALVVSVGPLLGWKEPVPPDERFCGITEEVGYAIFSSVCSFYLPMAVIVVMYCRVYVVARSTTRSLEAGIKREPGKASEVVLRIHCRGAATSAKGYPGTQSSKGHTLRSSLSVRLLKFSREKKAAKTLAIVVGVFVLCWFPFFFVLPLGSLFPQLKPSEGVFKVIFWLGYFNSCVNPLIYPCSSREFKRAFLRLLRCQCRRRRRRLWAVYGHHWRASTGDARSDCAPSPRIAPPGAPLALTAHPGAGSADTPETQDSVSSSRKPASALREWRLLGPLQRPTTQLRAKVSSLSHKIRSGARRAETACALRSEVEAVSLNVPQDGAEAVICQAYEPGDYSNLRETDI
T1 sequence (P43140 whole entry): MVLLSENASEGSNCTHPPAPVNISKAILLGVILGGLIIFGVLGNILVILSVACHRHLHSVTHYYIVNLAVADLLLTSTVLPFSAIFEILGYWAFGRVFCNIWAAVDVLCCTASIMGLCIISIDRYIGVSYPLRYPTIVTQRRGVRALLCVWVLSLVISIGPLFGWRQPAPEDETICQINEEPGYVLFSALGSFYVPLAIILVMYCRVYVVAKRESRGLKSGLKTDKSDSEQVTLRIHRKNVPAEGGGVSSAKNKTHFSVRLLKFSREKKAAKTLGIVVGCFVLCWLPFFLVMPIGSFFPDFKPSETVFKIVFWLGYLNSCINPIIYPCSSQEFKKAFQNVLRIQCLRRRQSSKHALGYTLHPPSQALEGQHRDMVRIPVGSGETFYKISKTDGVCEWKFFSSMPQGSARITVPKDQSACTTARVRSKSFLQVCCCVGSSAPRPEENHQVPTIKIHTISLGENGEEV
Outline: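 [3H]Prazosin displacement in rat brain cortex membranes, standard binding procedure, with eight to nine concentrations of each hydrochloride salt. Specific binding was above 80% of total. LIGAND program used to obtain IC50 from inhibition of specific binding.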

D(2) dopamine receptor = D(2) dopamine receptor (Rattus norvegicus, UniProt P61169); test: In vitro inhibition of [3H]spiroperidol binding to rat Dopamine D2 receptors.
[4] = target: T2, 5-hydroxytryptamine receptor 1A (Rattus norvegicus, UniProt P19327); test: In vitro inhibition of [3H]8-OH-DPAT binding to rat 5-HT 1a receptors.
T2 sequence (P19327 whole entry): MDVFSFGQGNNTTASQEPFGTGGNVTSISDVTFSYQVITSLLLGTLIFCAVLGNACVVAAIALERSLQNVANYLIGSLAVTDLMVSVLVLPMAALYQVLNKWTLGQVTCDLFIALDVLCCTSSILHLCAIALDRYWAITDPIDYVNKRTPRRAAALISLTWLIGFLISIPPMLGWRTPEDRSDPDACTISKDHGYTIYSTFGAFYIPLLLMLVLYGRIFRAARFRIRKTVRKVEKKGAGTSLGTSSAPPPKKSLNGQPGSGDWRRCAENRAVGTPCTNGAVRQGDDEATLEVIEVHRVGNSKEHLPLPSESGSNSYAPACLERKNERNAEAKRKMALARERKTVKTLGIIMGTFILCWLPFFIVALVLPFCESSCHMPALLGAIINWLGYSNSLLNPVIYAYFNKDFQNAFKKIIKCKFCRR
Outline: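 Rat hippocampal membranes labelled with [3H]-8-OH-DPAT by standard binding methods, in competition with eight to nine test concentrations. Specific binding was over 80% of total. IC50 derived from inhibition of specific radioligand binding by LIGAND analysis.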

D(2) dopamine receptor, sequence (P61169 whole entry): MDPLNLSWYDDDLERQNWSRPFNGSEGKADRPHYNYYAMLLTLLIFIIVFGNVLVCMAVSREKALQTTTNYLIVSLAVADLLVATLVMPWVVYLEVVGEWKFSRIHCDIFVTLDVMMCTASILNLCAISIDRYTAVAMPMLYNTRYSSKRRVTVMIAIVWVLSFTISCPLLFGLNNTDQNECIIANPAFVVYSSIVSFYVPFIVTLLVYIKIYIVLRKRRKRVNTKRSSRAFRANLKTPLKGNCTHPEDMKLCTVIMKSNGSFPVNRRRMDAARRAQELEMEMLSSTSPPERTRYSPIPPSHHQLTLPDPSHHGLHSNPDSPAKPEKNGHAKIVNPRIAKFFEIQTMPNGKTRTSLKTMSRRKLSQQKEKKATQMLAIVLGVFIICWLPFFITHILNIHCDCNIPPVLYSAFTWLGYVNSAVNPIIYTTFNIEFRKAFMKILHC

| Compound | Selectivity [1] | Selectivity [2] | IC50 [3] | IC50 (D(2) dopamine receptor) | IC50 [4] |
| --- | --- | --- | --- | --- | --- |
| COc1cccc2c1CCCC2CCCN1CCN(c2ccccn2)CC1 (configuration not stated) | 122 | 259 | – | – | – |
| COc1ccccc1N1CCN(CCCN[C@@H]2CCCc3c(OC)cccc32)CC1 | 243 | 271 | 1700 nM | 1900 nM | 7 nM |
| COc1ccccc1N1CCN(CCCNC2CCCc3c(OC)cccc32)CC1 (configuration not stated) | 88 | 106 | – | – | – |
| COc1ccccc1N1CCN(CCN[C@H]2CCCc3c(OC)cccc32)CC1 | 33 | 93 | 228 nM | 650 nM | 7 nM |
| COc1cccc2c1CCC[C@@H]2CCCN1CCN(c2ccccn2)CC1 | 19 | 196 | 85 nM | 880 nM | 4.5 nM |
| COc1cccc2c1CCCC2CCCN1CCN(c2ccccc2)CC1 (configuration not stated) | 86 | 220 | – | – | – |
| COc1cccc2c1CCC[C@H]2CCCN1CCN(c2ccccn2)CC1 | 252 | 261 | 580 nM | 600 nM | 2.3 nM |
| NCCCC1(CCCN)CCc2cccc(O)c2C1 | – | – | – | – | 2.5 nM |
| COc1cccc2c1CCC[C@H]2CCCN1CCN(c2ccccc2)CC1 | 396 | 254 | 950 nM | 610 nM | 2.4 nM |
| COc1ccccc1N1CCN(CCC(=O)N[C@H]2CCCc3c(OC)cccc32)CC1 | – | – | 240 nM | 2600 nM | – |
| COc1ccccc1N1CCN(CCN[C@@H]2CCCc3c(OC)cccc32)CC1 | 100 | 320 | 1000 nM | 3200 nM | 10 nM |
| COc1ccccc1N1CCN(CCCN[C@H]2CCCc3c(OC)cccc32)CC1 | 19 | 68 | 649 nM | 2300 nM | 34 nM |
| COc1ccccc1N1CCN(CCC[C@@H]2CCCc3c(OC)cccc32)CC1 | – | – | 33 nM | – | 1.3 nM |
| COc1cccc2c1CCC[C@@H]2CCCN1CCN(c2ccccc2)CC1 | 14 | 205 | 61 nM | 880 nM | 4.3 nM |
| COc1ccccc1N1CCN(CCC(=O)N[C@@H]2CCCc3c(OC)cccc32)CC1 | – | – | 770 nM | 870 nM | – |
| COc1ccccc1N1CCN(CCNC2CCCc3c(OC)cccc32)CC1 (configuration not stated) | 29 | 49 | – | – | – |
| COc1ccccc1N1CCN(CCC[C@H]2CCCc3c(OC)cccc32)CC1 | – | – | 0.8 nM | – | 1.6 nM |
